Some results are limits rather than exact numbers.

The species named for data set [1] is Mus musculus. Kind of data set: Effective dose that causes 50% increase in life span of mice. The format is functional. In short, it runs like this:
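In L1210-bearing mice, ip dosing was run on day 1 across 4–6 dose levels giving 15–100% ILS, with six mice per dose. ED50 (dose giving 50% ILS) was obtained per experiment by linear regression of dose against %ILS. Values are reported as mean ± SD over the number of experiments.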

Data set [2] relates to Mus musculus. Kind of data set: Percentage increase in life span of L1210 leukemia implanted mice at a dose of 200 mg/kg. The format is functional. In short, it runs like this: (§1)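 Female CD2F1 mice, 10–12 weeks old, inoculated ip on day 0 with 10⁵ L1210 leukemia cells. Test agent dissolved in sterile saline immediately before use and given as a single ip dose on day 1 at 0.01 mL/g body weight. Groups of 6–8 treated and 18–24 control mice, following NCI screening protocol. Read-out is % increase in life span, with survivors noted at day 60.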

Data set [3] relates to Mus musculus. In words: Percentage increase in life span of L1210 leukemia implanted mice at a dose of 300 mg/kg. The format is functional. In short, it runs like this:
as §1

The subject of data set [4] is Mus musculus. In words: Percentage increase in life span of L1210 leukemia implanted mice at a dose of 400 mg/kg. The format is functional. In short, it runs like this:
as §1

The test system of data set [5] is Mus musculus. Kind of data set: Percentage increase in life span of L1210 leukemia implanted mice at a dose of 60 mg/kg. The format is functional. In short, it runs like this:
as §1

Data set [6] concerns Mus musculus. In words: Percentage increase in life span of L1210 leukemia implanted mice at a dose of 100 mg/kg. The format is functional. In short, it runs like this: as §1
Data set [7] has as its system Mus musculus. Kind of data set: Percentage increase in life span of L1210 leukemia implanted mice at a dose of 150 mg/kg. The format is functional. In short, it runs like this:
as §1

Data set [8] in a line: Lethal dose to kill 50% of the mice after single ip injection to healthy female CD2F1 mice. In kind it is toxicity, organism-based. Conditions: CD2F1, mouse, in vivo. In short, it runs like this:
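Healthy female CD2F1 mice received a single ip injection at 5–6 dose levels spanning 0–100% mortality, with 10 or 15 animals per group. Deaths were followed for 21 days. LD50 and 95% confidence limits were calculated by probit analysis.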

For data set [9], the system named is Mus musculus. In words: Percentage increase in life span of L1210 leukemia implanted mice at a dose of 500 mg/kg. The format is functional. In short, it runs like this:
as §1

In data set [10] the test system is Mus musculus. Kind of data set: Percentage increase in life span of L1210 leukemia implanted mice at a dose of 120 mg/kg. The format is functional. In short, it runs like this:
as §1

For data set [11], the system named is Mus musculus. Kind of data set: Percentage increase in life span of L1210 leukemia implanted mice at a dose of 30-180 mg/kg; value range is 0-12. The format is functional. In short, it runs like this:
as §1

Data set [12] deals with Mus musculus. Kind of data set: Percentage increase in life span of L1210 leukemia implanted mice at a dose of 15-60 mg/kg. The format is functional. In short, it runs like this: as §1
In data set [13] the test system is Mus musculus. In words: Percentage increase in life span of L1210 leukemia implanted mice at a dose of 30-180 mg/kg. The format is functional. In short, it runs like this:
as §1

For data set [14], the system named is Mus musculus. In words: Percentage increase in life span of L1210 leukemia implanted mice at a dose of 80 mg/kg. In kind it is functional. In short, it runs like this:
as §1

The test system of data set [15] is Mus musculus. Kind of data set: Percentage increase in life span of L1210 leukemia implanted mice at a dose of […] 50 mg/kg. The format is functional. In short, it runs like this:
as §1

Data set [16] deals with Mus musculus. In words: Percentage increase in life span of L1210 leukemia implanted mice at a dose of 180 mg/kg. The format is functional. In short, it runs like this:
as §1

The subject of data set [17] is Mus musculus. Kind of data set: Percentage increase in life span of L1210 leukemia implanted mice at a dose of 600 mg/kg. In kind it is functional. In short, it runs like this: as §1

For `O=[P@@]1(NCCBr)OCCCN1CCCl`, in the data set listed under Mus musculus [1], the 50% effect level (ED50) was put at a dose of 27.7 mg/kg. Also, the ILS at 200 mg/kg with Mus musculus [2] is > 550%. The ILS at 300 mg/kg in the data set on Mus musculus [3] is > 350%. Also, the ILS at 400 mg/kg in the data set with Mus musculus [4] turned out to be 62%. Moreover, the ILS at 60 mg/kg in the data set on Mus musculus [5] worked out at 140%. Besides, in the data set on Mus musculus [6], the ILS at 100 mg/kg was > 550%. In the data set with Mus musculus [7], the ILS at 150 mg/kg is > 550%. This compound came in with a 50% lethal dose (LD50) in [8] of 368 mg/kg.
In the data set listed under Mus musculus [1], `O=[P@]1(NCCBr)OCCCN1CCCl` gave an ED50 of 66.2 mg/kg. Further, the ILS at 200 mg/kg in the data set on Mus musculus [2] is > 550%. The ILS at 300 mg/kg in the data set on Mus musculus [3] is > 550%. In addition, the ILS at 400 mg/kg with Mus musculus [4] was > 550%. Also, the ILS at 500 mg/kg with Mus musculus [9] turned out to be 206%. In addition, the ILS at 120 mg/kg in the data set with Mus musculus [10] came to 114%. For the same compound, in the data set with Mus musculus [7], the ILS at 150 mg/kg was > 500%. This compound yielded an LD50 in data set [8] of 541 mg/kg.
Turning to `O=P(OCCNP1(=O)OCCCN1CCCl)(OCc1ccccc1)OCc1ccccc1` (stereo not given), in the data set on Mus musculus [11], the ILS is on record as 0%.
Still for that read-out and setting: the figure for `CCOP(=O)(OCC)OCCNP1(=O)OCCCN1CCCl` (stereo not given) is 0%.
Take `O=P1(NCCF)OCCCN1CCCl` (stereo not given): the ILS at 200 mg/kg in the data set with Mus musculus [2] was -40%. In the data set with Mus musculus [6], the ILS at 100 mg/kg was -40%. Also, the ILS in the data set on Mus musculus [12] amounted to 10%.
Turning to `Cc1ccc(S(=O)(=O)OCCNP2(=O)OCCCN2CCCl)cc1` (stereo not given), the ILS in the data set on Mus musculus [13] turned out to be 13%.
Compound `O=P1(NCCBr)OCCCN1CCCl` (stereo not given) showed an ED50 in the data set listed under Mus musculus [1] of 36.2 mg/kg. For the same compound, the ILS at 200 mg/kg in the data set on Mus musculus [2] was > 550%. In addition, the ILS at 300 mg/kg in the data set on Mus musculus [3] was > 550%. Also, the ILS at 400 mg/kg with Mus musculus [4] is 500%. For the same compound, the ILS at 60 mg/kg in the data set on Mus musculus [5] was 88%. Moreover, the ILS at 80 mg/kg in the data set on Mus musculus [14] came out at 110%. The ILS at 100 mg/kg in the data set on Mus musculus [6] is > 430%. Also, the ILS at 50 mg/kg with Mus musculus [15] came out at 74%. Besides, in the data set with Mus musculus [7], the ILS at 150 mg/kg is > 550%. This compound showed an LD50 in data set [8] of 470 mg/kg.
Take `CC(=O)OCCNP1(=O)OCCCN1CCCl` (stereo not given): the ILS with Mus musculus [13] was 13%.
Take `O=P1(N(CCCl)CCCl)NCCCO1` (stereo not given) [CYCLOPHOSPHAMIDE ANHYDROUS]: in the data set filed under Mus musculus [1], the 50% effective dose (ED50) was 90.6 mg/kg. For the same compound, the ILS at 200 mg/kg with Mus musculus [2] is > 550%. Also, the ILS at 300 mg/kg in the data set with Mus musculus [3] was > 550%. In addition, the ILS at 400 mg/kg with Mus musculus [4] is > 425%. In the data set on Mus musculus [10], the ILS at 120 mg/kg amounted to 86%. Further, the ILS at 150 mg/kg in the data set with Mus musculus [7] was determined as 89%. The same compound returned an LD50 in data set [8] of 445 mg/kg.
`O=P1(NCCCl)OCCCN1CCCl` (stereo not given) [IFOSFAMIDE] returned a 50% effective dose (ED50) in the data set listed under Mus musculus [1] of 88.6 mg/kg. Besides, the ILS at 180 mg/kg in the data set on Mus musculus [16] is > 250%. In addition, in the data set on Mus musculus [2], the ILS at 200 mg/kg is > 350%. In the data set on Mus musculus [3], the ILS at 300 mg/kg is > 400%. Also, the ILS at 400 mg/kg in the data set with Mus musculus [4] is > 500%. Besides, the ILS at 500 mg/kg in the data set with Mus musculus [9] was > 500%. Moreover, the ILS at 600 mg/kg in the data set with Mus musculus [17] is > 480%. Also, the ILS at 120 mg/kg in the data set with Mus musculus [10] was 74%. The ILS at 150 mg/kg with Mus musculus [7] stood at 123%. Further, in data set [8], the LD50 was 679 mg/kg.

One may read the ED50 as the midpoint of the dose-response relation. As a reminder, the LD50 is the dose expected to kill half of the subjects tested.

These data come from ChEMBL document CHEMBL1123954, “Synthesis and antitumor activity of analogues of ifosfamide modified in the N-(2-chloroethyl) group” (J Med Chem, 1988).
